Key:
Histamine H3 receptor [1] = biological target: T1, Histamine H3 receptor (Homo sapiens, UniProt Q9Y5N1); assay: Displacement of [3H]-(R)-alpha-methylhistamine from human H3 receptor expressed in HEK293T cells after 120 mins by scintillation counting; format: cell-based, HEK-293T
Histamine H3 receptor [2] = biological target: Histamine H3 receptor (Rattus norvegicus, UniProt Q9QYN8); assay: Displacement of [3H]-(R)-alpha-methylhistamine from rat H3 receptor expressed in HEK293T cells after 120 mins by scintillation counting; format: cell-based, HEK-293T
CYP3A4 = CYP3A4 (Homo sapiens, UniProt P08684); assay: Inhibition of CYP3A4 at 3 uM; format: ADME
Liver microsomes [3] = assay: Metabolic stability in human liver microsomes assessed as GSH adduct formation at 1 uM after 30 mins in presence of NADPH and UDPGA; format: ADME, Microsome; details: 0.5 h
Outline: (§1)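 Incubations used liver microsomes with NADPH + UDPGA. Glutathione adduct formation was monitored.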

Albumin = Albumin (Homo sapiens, UniProt P02768); assay: Binding affinity to human serum albumin; format: ADME; details: isolated protein
Outline: (§2)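 Binding to human serum albumin and to α1-acid glycoprotein was assessed by Biacore analysis.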

[4] = biological target: Sodium-dependent serotonin transporter (Homo sapiens, UniProt P31645); assay: Binding affinity to 5-HT transporter
[5] = Binding affinity to human alpha1-acid glycoprotein; format: ADME; outline: as §2
Histamine H1 receptor = Histamine H1 receptor (Homo sapiens, UniProt P35367); assay: Binding affinity to H1 receptor
Plasma = assay: AUC (0 to infinity) in rat plasma at 10 mg/kg, po; format: ADME, organism-based; parameters: time infinity, dose 10 mg/kg, route oral; details: in vivo
[6] = biological target: 5-hydroxytryptamine receptor 2B (Homo sapiens, UniProt P41595); assay: Binding affinity to 5-HT2B receptor
D(2) dopamine receptor = D(2) dopamine receptor (Homo sapiens, UniProt P14416); assay: Binding affinity to D2 receptor
Cytochrome P450 3A4 [7] = biological target: T2, Cytochrome P450 3A4 (Homo sapiens, UniProt P08684); assay: Inhibition of CYP3A4-mediated testosterone-6beta-hydroxylation activity in human liver microsomes at 100 uM; format: ADME, Microsome
Outline: (§3)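 Human liver microsomes were incubated with test article at varying concentrations up to 100 μM. Activities measured were CYP1A2, 2A6, 2B6, 2C8, 2C9, 2C19 and 2D6, plus CYP3A4 via midazolam 1′-hydroxylation and via testosterone 6β-hydroxylation.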

[8] = Fraction unbound in human plasma; format: ADME, cell-free
Outline: (§4)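 Free fraction in human and rat plasma was determined by ultrafiltration.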

[9] = Apparent permeability from basolateral to apical side of human Caco2 cells; format: ADME, cell-based; details: Caco-2
Outline: (§5)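 Permeability was measured across Caco-2 epithelial monolayers in both the apical→basolateral and basolateral→apical directions. Apparent permeability is reported in 10−6 cm/s, and a directional ratio (B→A over A→B) was derived.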

Cytochrome P450 2C19 = Cytochrome P450 2C19 (Homo sapiens, UniProt P33261); assay: Inhibition of CYP2C19 in human liver microsomes up to 100 uM; format: ADME, Microsome; outline: as §3
Cytochrome P450 2B6 = Cytochrome P450 2B6 (Homo sapiens, UniProt P20813); assay: Inhibition of CYP2B6 in human liver microsomes up to 100 uM; format: ADME, Microsome; outline: as §3
[10] = Half life in cynomolgus monkey liver microsomes at 1 uM after 30 mins in presence of NADPH and UDPGA; format: ADME, Macaca fascicularis, Microsome
Outline: (§6)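 Liver microsomes from rat, dog, monkey and human were incubated with phase I + II cofactors (NADPH + UDPGA). Half-life was measured in minutes.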

Cytochrome P450 2D6 = Cytochrome P450 2D6 (Homo sapiens, UniProt P10635); assay: Inhibition of CYP2D6 in human liver microsomes up to 100 uM; format: ADME, Microsome; outline: as §3
Cytochrome P450 2C8 = Cytochrome P450 2C8 (Homo sapiens, UniProt P10632); assay: Inhibition of CYP2C8 in human liver microsomes up to 100 uM; format: ADME, Microsome; outline: as §3
[11] = Half life in Sprague-Dawley rat liver microsomes at 1 uM after 30 mins in presence of NADPH and UDPGA; format: ADME, Microsome; outline: as §6
Brain = assay: AUC (0 to infinity) in rat brain at 10 mg/kg, po; format: ADME, organism-based; parameters: dose 10 mg/kg, route oral, time infinity; details: in vivo
Outline: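 Rats were dosed orally at 10 mg/kg. AUC0→∞ was determined in both brain and plasma, and the brain/plasma ratio was calculated from the two AUCs.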

[12] = Metabolic stability in cynomolgus monkey liver microsomes assessed as GSH adduct formation at 1 uM after 30 mins in presence of NADPH and UDPGA; format: ADME, Macaca fascicularis, Microsome; details: 0.5 h; outline: as §1
Histamine H3 receptor [13] = biological target: T1, Histamine H3 receptor; assay: Inverse agonist activity at human H3 receptor expressed in HEK293T cells assessed as inhibition of {35S]GTPgamma binding; format: cell-based, HEK-293T
Outline: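 Basal [35S]GTPγS binding was measured in membranes from HEK cells expressing human H3 receptor, across a range of concentrations. EC50 and maximal inhibition relative to basal binding were derived.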

[14] = Fraction unbound in rat plasma; format: ADME, cell-free; outline: as §4
[15] = biological target: T3, Alpha-2A adrenergic receptor (Homo sapiens, UniProt P08913); assay: Binding affinity to alpha-2A receptor
T3 sequence (P08913 whole entry): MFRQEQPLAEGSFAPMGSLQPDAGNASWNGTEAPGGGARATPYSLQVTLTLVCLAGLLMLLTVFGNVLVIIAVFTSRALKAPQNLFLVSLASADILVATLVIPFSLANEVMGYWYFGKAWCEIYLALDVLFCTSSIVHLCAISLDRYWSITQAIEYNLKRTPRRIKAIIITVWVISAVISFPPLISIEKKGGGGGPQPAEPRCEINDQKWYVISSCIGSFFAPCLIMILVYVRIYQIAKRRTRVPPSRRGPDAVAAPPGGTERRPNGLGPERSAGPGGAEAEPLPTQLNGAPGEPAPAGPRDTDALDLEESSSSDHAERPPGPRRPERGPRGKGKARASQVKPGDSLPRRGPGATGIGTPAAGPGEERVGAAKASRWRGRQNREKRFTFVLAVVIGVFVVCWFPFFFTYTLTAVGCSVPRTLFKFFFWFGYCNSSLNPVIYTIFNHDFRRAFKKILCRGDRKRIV

Histamine H2 receptor = Histamine H2 receptor (Homo sapiens, UniProt P25021); assay: Binding affinity to H2 receptor
Cytochrome P450 3A4 [16] = biological target: T2, Cytochrome P450 3A4; assay: Inhibition of CYP3A4 in human liver microsomes up to 100 uM; format: ADME, Microsome; outline: as §3
Cytochrome P450 1A2 = Cytochrome P450 1A2 (Homo sapiens, UniProt P05177); assay: Inhibition of CYP1A2 in human liver microsomes up to 100 uM; format: ADME, Microsome; outline: as §3
[17] = biological target: T4, 5-hydroxytryptamine receptor 1A (Homo sapiens, UniProt P08908); assay: Binding affinity to 5-HT1A receptor
T4 sequence (P08908 whole entry): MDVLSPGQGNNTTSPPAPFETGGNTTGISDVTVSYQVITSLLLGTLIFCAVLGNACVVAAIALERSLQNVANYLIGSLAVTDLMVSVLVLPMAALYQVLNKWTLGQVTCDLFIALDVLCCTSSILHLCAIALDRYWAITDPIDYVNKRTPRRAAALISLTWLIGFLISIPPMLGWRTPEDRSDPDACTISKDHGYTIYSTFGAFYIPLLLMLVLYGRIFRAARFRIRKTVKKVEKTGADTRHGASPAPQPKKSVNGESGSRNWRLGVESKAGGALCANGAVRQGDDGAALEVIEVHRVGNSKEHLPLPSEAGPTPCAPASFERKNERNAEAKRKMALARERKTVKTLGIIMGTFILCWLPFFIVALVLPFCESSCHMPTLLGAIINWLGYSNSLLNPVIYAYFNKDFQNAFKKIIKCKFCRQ

[18] = biological target: Sodium-dependent dopamine transporter (Homo sapiens, UniProt Q01959); assay: Binding affinity to DAT
Liver microsomes [19] = assay: Metabolic stability in Sprague-Dawley rat liver microsomes assessed as GSH adduct formation at 1 uM after 30 mins in presence of NADPH and UDPGA; format: ADME, Microsome; details: 0.5 h; outline: as §1
[20] = Half life in beagle dog liver microsomes at 1 uM after 30 mins in presence of NADPH and UDPGA; format: ADME, Canis lupus familiaris, Microsome; outline: as §6
Cytochrome P450 3A4 [21] = biological target: T2, Cytochrome P450 3A4; assay: Inhibition of CYP3A4-mediated midazolam-1'-hydroxylation activity in human liver microsomes at 100 uM; format: ADME, Microsome; outline: as §3
Cytochrome P450 2C9 = Cytochrome P450 2C9 (Homo sapiens, UniProt P11712); assay: Inhibition of CYP2C9 in human liver microsomes up to 100 uM; format: ADME, Microsome; outline: as §3
Liver = assay: Metabolic stability in beagle dog liver microsomes assessed as GSH adduct formation at 1 uM after 30 mins in presence of NADPH and UDPGA; format: ADME, Canis lupus familiaris, Microsome; details: 0.5 h; outline: as §1
[22] = Half life in human liver microsomes at 1 uM after 30 mins in presence of NADPH and UDPGA; format: ADME, Microsome; outline: as §6
Cytochrome P450 2A6 = Cytochrome P450 2A6 (Homo sapiens, UniProt P11509); assay: Inhibition of CYP2A6 in human liver microsomes up to 100 uM; format: ADME, Microsome; outline: as §3
[23] = Apparent permeability from apical to basolateral side of human Caco2 cells; format: ADME, cell-based; details: Caco-2; outline: as §5
[24] = biological target: 5-hydroxytryptamine receptor 6 (Homo sapiens, UniProt P50406); assay: Binding affinity to 5-HT6 receptor
[25] = Ratio of Brain AUC (0 to infinity) to plasma AUC (0 to infinity) in rat at 10 mg/kg, po; format: ADME, organism-based; parameters: dose 10 mg/kg, route oral; details: read-out: BPR
Outline: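 Rats dosed orally at 10 mg/kg; brain and plasma AUC0→∞ measured, ratio taken as brain/plasma. Oral vehicle 2% Tween/0.5% methyl cellulose in water.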

T2 sequence (P08684 whole entry): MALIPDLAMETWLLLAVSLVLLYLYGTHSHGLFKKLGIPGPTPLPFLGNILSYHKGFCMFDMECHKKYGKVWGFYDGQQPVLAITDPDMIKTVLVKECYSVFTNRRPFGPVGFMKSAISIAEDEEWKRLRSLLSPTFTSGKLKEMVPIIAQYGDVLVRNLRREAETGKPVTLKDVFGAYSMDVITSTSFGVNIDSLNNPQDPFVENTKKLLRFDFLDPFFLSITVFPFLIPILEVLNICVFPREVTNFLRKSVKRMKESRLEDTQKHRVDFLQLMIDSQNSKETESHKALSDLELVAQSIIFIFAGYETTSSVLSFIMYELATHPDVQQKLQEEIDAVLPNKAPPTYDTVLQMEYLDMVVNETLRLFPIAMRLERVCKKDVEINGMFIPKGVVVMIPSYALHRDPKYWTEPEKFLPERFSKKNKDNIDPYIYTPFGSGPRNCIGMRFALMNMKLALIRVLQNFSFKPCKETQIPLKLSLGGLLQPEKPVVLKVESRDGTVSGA
T1 sequence (Q9Y5N1 whole entry): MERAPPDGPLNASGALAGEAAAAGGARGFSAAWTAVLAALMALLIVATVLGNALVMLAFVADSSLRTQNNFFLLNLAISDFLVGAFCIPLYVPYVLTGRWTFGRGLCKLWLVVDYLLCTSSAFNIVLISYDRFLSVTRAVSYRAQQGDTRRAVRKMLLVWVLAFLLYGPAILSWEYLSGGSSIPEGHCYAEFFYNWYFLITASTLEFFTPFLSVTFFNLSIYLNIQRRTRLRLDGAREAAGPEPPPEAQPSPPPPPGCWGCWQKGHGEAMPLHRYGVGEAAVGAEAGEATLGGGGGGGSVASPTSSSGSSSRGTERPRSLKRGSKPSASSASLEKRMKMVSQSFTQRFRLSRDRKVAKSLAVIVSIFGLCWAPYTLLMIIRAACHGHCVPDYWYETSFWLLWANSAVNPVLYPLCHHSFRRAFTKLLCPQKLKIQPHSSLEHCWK
Chain of Sodium-dependent dopamine transporter (Q01959 whole entry): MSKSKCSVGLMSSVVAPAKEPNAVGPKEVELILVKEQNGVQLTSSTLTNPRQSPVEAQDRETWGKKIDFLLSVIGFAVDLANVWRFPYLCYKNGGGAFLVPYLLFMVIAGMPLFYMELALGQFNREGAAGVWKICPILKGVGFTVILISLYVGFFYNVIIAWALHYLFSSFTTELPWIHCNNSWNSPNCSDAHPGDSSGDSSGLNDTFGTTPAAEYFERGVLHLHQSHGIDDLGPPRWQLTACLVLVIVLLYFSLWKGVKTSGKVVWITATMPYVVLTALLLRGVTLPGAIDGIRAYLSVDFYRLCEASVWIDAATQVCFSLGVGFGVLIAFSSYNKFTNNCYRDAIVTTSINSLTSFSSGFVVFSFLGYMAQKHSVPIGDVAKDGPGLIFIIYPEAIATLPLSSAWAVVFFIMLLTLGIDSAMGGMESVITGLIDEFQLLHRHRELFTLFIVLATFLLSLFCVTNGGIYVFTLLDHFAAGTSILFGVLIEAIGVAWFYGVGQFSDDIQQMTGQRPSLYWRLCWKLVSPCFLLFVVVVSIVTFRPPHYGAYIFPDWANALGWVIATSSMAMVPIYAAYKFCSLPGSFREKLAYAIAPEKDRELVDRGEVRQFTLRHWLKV
Chain of CYP3A4 (P08684 whole entry): as the sequence (P08684 whole entry) above
Chain of D(2) dopamine receptor (P14416 whole entry): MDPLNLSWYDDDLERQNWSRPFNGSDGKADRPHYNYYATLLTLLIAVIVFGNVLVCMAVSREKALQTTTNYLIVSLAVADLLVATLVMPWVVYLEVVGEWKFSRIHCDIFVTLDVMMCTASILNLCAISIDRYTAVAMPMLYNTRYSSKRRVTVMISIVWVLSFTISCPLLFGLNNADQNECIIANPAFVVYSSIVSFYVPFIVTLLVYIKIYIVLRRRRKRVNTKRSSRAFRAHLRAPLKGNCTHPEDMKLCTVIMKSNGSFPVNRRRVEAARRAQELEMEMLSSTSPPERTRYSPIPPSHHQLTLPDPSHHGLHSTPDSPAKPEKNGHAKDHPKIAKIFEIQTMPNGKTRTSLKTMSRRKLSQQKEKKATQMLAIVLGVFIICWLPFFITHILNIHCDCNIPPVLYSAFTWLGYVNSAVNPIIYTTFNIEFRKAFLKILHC
Chain of Cytochrome P450 2B6 (P20813 whole entry): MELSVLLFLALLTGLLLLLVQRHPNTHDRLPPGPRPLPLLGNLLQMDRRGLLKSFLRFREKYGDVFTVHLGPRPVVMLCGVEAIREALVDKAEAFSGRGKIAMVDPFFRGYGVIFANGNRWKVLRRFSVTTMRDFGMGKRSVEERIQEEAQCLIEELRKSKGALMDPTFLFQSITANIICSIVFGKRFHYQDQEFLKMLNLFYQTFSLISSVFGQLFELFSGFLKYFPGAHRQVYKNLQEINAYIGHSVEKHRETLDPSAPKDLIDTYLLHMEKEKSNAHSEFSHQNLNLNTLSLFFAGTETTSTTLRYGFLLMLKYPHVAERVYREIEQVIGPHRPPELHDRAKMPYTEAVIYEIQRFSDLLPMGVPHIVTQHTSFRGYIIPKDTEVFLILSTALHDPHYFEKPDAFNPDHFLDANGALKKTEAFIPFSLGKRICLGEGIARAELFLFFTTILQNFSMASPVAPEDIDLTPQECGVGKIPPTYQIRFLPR
Chain of Albumin (P02768 whole entry): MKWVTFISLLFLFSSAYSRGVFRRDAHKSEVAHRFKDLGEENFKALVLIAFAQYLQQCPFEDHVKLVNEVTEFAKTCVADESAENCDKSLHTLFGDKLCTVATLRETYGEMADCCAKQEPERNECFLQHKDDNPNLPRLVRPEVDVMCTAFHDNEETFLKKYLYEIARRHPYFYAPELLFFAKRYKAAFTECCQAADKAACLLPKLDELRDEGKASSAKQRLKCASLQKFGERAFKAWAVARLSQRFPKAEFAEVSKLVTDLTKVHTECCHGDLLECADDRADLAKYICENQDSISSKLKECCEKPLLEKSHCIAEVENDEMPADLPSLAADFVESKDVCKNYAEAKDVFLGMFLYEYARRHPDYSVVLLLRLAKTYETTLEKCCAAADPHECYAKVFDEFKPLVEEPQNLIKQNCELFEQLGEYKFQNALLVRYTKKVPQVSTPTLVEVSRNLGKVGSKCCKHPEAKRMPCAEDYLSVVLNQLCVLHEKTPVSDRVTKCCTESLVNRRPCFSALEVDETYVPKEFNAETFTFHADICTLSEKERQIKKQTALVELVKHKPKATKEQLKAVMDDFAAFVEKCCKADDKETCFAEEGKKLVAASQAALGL
Chain of Sodium-dependent serotonin transporter (P31645 whole entry): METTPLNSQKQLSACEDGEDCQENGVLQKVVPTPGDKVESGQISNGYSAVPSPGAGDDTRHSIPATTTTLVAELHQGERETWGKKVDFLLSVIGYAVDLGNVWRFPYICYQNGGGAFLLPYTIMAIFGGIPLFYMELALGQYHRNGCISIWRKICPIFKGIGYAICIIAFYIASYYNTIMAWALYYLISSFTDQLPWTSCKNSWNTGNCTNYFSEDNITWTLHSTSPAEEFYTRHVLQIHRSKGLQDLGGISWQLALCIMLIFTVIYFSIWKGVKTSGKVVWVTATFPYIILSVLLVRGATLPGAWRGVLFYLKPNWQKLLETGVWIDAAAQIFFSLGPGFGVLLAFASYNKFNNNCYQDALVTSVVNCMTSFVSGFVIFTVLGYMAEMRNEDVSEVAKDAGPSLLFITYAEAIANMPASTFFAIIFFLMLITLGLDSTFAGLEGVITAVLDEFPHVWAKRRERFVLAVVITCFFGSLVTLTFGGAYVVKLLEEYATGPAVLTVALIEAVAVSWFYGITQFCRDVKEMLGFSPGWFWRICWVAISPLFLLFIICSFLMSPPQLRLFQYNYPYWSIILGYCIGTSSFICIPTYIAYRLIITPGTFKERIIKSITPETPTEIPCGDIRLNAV
Chain of Histamine H2 receptor (P25021 whole entry): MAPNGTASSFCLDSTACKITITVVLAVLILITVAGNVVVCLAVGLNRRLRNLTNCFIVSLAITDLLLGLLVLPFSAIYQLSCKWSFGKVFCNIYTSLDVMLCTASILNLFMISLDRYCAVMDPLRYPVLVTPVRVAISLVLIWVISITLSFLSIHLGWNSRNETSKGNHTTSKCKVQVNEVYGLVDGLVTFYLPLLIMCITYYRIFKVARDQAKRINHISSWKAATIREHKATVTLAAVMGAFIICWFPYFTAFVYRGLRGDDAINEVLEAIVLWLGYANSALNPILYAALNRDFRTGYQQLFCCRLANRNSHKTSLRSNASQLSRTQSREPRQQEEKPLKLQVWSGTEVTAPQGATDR
Chain of 5-hydroxytryptamine receptor 6 (P50406 whole entry): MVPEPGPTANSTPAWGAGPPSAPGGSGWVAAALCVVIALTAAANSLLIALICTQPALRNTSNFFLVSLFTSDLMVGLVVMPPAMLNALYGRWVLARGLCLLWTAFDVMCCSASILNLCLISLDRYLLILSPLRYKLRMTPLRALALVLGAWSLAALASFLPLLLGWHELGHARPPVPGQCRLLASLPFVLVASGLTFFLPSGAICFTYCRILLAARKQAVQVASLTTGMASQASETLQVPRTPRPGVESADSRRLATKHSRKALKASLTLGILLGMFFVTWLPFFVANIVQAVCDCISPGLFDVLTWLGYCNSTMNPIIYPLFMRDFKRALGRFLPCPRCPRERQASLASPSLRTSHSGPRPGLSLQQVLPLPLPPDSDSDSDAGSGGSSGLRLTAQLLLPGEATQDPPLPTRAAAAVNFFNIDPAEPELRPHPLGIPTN

Compound `O=C1c2ccc(-c3ccc(F)cc3)cc2CCN1CCN1CCCCCC1` has a Ki (Histamine H3 receptor [1]) of 0.0057 µM, a Ki (Histamine H3 receptor [2]) of 0.047 µM and an inhibition at 3 µM (CYP3A4) of 47%.
For `CN(C)C(=O)c1ccc(-c2ccc3c(c2)CCN(CCN2CCCC2)C3=O)cc1`, the Stability (Liver microsomes [3]) was “Stable”, the Activity (Albumin) was “Toxic” and the Ki [4] was > 3 µM. For the same compound, the Activity [5] was “Toxic”, the Ki (Histamine H1 receptor) was > 10 µM and the AUC (Plasma) was 2369 ng·h/g. The Ki [6] was > 10 µM, the Ki (D(2) dopamine receptor) was > 10 µM and the “inhibition (INH)” value (Cytochrome P450 3A4 [7]) was “Not Active”. The fraction unbound [8] was 0.59, the Papp B→A [9] was 31.1 ×10⁻⁶ cm/s and the “inhibition (INH)” value (Cytochrome P450 2C19) was “Not Active”. The “inhibition (INH)” value (Cytochrome P450 2B6) was “Not Active”, the half-life at 1 µM [10] was > 60 min and the “inhibition (INH)” value (Cytochrome P450 2D6) was “Not Active”. For the same compound, the “inhibition (INH)” value (Cytochrome P450 2C8) was “Not Active”, the half-life at 1 µM [11] was 26 min and the AUC (Brain) was 642 ng·h/g. The Ki (Histamine H3 receptor [1]) was 0.0009 µM, the Stability [12] was “Stable” and the EC50 (Histamine H3 receptor [13]) was 0.0107 µM. The fraction unbound [14] was 0.5, the Ki [15] was > 3 µM and the Ki (Histamine H2 receptor) was > 55 µM. The “inhibition (INH)” value (Cytochrome P450 3A4 [16]) was “Not Active”, the “inhibition (INH)” value (Cytochrome P450 1A2) was “Not Active” and the Ki [17] was 8.67 µM. The Ki [18] was > 10 µM, the Stability (Liver microsomes [19]) was “Stable” and the half-life at 1 µM [20] was 47 min. The “inhibition (INH)” value (Cytochrome P450 3A4 [21]) was “Not Active”, the “inhibition (INH)” value (Cytochrome P450 2C9) was “Not Active” and the Stability (Liver) was “Stable”. For the same compound, the half-life at 1 µM [22] was 69 min, the “inhibition (INH)” value (Cytochrome P450 2A6) was “Not Active” and the Papp A→B [23] was 12.1 ×10⁻⁶ cm/s. The Ki [24] was > 10 µM and the Kp [25] was 0.27.
